Measured values taken from ChEMBL document CHEMBL1926621, “New potent 5-HT(2A) receptor ligands containing an N'-cyanopicolinamidine nucleus: Synthesis and in vitro pharmacological evaluation” (Eur J Med Chem, 2012).

Key:
[1] = target: T1, 5-hydroxytryptamine receptor 2C (Rattus norvegicus, UniProt P08909); experiment: Displacement of [3H]mesulergine from Sprague-Dawley rat brain cortex serotonin 5-HT2C receptor after 15 mins by liquid scintillation counting in presence of 5-HT2A blocker, spiperone
T1 sequence (P08909 whole entry): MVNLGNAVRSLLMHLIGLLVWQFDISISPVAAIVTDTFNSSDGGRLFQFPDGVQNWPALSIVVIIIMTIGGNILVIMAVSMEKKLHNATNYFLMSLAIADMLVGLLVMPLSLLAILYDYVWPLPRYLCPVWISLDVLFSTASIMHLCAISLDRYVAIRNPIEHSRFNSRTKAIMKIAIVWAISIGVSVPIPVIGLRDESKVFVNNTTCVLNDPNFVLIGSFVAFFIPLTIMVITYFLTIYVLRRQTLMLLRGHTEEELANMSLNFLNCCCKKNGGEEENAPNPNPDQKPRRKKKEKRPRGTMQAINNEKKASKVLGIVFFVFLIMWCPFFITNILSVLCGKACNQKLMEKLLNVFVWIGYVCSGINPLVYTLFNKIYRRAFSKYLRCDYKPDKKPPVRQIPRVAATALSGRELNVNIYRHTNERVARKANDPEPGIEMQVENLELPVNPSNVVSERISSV
Method in brief: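 Male Sprague-Dawley rat frontal cortex membranes (Tris-HCl/EDTA/MgCl2 pH 7.4, ascorbate, pargyline). 100 nM spiperone in all tubes to block 5-HT2A sites. Mianserin defined nonspecific binding. 15 min at 37 °C, PEI-soaked glass fibre filtration. Six compound concentrations in triplicate. Ki by Cheng-Prusoff.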

[2] = target: T2, Adrenergic receptor alpha-2 (Rattus norvegicus, UniProt P22086+P19328+P22909); experiment: Displacement of [3H]yohimbine from rat brain cortex adrenergic alpha2 receptor after 30 mins by liquid scintillation counting
T2 sequence (P22086 whole entry): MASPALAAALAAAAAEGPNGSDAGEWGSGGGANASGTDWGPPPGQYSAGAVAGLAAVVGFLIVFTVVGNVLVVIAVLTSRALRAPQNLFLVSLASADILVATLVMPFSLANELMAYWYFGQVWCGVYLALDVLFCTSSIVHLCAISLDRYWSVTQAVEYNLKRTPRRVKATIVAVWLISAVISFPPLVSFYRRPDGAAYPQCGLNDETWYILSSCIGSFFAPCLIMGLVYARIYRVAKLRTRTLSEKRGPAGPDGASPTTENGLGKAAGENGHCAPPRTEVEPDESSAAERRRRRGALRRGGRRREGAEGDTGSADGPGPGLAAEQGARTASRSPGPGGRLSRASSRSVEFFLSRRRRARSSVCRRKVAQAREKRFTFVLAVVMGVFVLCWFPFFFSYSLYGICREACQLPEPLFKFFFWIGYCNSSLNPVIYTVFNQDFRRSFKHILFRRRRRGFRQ
T2 sequence (P19328 whole entry): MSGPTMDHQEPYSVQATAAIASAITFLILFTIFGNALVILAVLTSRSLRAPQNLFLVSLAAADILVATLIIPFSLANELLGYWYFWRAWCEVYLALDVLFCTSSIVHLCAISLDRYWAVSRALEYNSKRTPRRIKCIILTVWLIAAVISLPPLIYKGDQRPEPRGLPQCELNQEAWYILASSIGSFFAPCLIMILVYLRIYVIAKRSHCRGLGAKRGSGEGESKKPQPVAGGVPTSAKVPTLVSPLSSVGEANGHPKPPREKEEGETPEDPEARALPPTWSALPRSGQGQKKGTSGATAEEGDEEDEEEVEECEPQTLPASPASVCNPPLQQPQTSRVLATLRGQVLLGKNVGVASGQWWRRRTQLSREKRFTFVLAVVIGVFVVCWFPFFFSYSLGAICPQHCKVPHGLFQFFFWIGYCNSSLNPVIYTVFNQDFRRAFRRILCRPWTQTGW
T2 sequence (P22909 whole entry): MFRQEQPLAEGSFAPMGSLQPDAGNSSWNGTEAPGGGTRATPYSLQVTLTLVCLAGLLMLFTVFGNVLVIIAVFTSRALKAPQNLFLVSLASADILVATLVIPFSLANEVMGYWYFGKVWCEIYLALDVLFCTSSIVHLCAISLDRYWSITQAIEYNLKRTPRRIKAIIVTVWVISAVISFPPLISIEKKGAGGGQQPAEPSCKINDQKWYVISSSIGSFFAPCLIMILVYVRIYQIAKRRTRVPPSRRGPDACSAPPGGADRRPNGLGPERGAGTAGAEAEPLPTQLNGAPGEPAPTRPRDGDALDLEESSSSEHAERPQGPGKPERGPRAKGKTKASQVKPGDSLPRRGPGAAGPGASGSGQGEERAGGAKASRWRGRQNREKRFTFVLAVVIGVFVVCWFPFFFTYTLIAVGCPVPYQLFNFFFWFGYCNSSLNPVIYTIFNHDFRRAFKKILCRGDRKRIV
Method in brief: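 Cortex homogenized in 5 mM Tris-HCl, 5 mM EDTA pH 7.3, spun three times at 50,000 g, resuspended in 50 mM Tris-HCl, 0.5 mM EDTA pH 7.5. [3H]yohimbine 1 nM final, 10 mg fresh tissue, 30 min at 25 °C. Phentolamine defined nonspecific binding. Ki by Cheng-Prusoff.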

D(1A) dopamine receptor = D(1A) dopamine receptor (Rattus norvegicus, UniProt P18901); experiment: Displacement of [3H]SCH-23390 from rat corpora striatum dopamine D1 receptor after 15 mins by liquid scintillation counting; conditions: read-out: Ki
Chain of D(1A) dopamine receptor (P18901 whole entry): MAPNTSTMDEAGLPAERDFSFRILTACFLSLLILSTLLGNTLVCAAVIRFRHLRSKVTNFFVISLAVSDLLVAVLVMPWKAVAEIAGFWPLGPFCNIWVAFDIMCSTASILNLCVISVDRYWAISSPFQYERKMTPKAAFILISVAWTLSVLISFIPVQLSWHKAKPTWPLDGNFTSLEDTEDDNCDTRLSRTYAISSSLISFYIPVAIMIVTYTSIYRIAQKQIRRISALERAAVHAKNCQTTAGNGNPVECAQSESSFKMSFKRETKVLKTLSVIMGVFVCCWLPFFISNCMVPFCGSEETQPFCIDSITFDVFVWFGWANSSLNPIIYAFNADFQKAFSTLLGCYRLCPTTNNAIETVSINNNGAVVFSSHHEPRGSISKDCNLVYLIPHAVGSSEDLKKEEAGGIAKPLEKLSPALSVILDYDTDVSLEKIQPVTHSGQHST
Method in brief: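 Rat corpora striata homogenized in 50 mM Tris-HCl pH 7.7, spun twice at 50,000 g. Resuspended in Tris-HCl with NaCl, KCl, CaCl2, MgCl2, ascorbic acid and pargyline. 0.4 nM [3H]SCH-23390 final, 3 mg fresh tissue, 15 min at 37 °C. Nonspecific binding with piflutixol. Ki by Cheng-Prusoff from triplicate six-point curves.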

[3] = target: 5-hydroxytryptamine receptor 2A (Rattus norvegicus) (UniProt P14842); experiment: Displacement of [3H]ketanserin from Sprague-Dawley rat brain cortex serotonin 5-HT2A receptor at 0.001 uM after 15 mins by liquid scintillation counting
Chain of 5-hydroxytryptamine receptor 2A (Rattus norvegicus) (P14842 whole entry): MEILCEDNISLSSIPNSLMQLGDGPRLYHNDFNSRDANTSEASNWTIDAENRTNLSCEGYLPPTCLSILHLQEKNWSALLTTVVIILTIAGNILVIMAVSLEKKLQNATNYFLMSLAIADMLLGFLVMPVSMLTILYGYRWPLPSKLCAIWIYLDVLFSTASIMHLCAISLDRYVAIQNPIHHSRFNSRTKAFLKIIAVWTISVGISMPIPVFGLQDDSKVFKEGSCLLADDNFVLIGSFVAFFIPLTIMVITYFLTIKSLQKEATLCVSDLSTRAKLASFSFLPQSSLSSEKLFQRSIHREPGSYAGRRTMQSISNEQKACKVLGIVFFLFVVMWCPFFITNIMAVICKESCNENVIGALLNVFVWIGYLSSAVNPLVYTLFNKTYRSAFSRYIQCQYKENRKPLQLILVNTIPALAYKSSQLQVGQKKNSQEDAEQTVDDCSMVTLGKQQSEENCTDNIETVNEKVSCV

[4] = target: 5-hydroxytryptamine receptor 2A (Rattus norvegicus) (UniProt P14842); experiment: Displacement of [3H]ketanserin from Sprague-Dawley rat brain cortex serotonin 5-HT2A receptor at 0.0000001 uM after 15 mins by liquid scintillation counting
[5] = target: 5-hydroxytryptamine receptor 2A (Rattus norvegicus) (UniProt P14842); experiment: Displacement of [3H]ketanserin from Sprague-Dawley rat brain cortex serotonin 5-HT2A receptor at 0.00001 uM after 15 mins by liquid scintillation counting

Compound	Ki ([1]; read-out: Ki) [nM]	Ki [2] [nM]	Ki (D(1A) dopamine receptor) [nM]	inhibition [3] [%]	inhibition [4] [%]	inhibition [5] [%]	Ki [1]
Cc1cccc(N2CCN(CCCN/C(=N\C#N)c3ccccn3)CC2)c1C	29.7	318	> 10000	–	–	–	–
N#C/N=C(\NCCCN1CCN(c2ccccn2)CC1)c1ccccn1	> 10000	> 10000	> 10000	–	–	–	–
COc1ccccc1N1CCN(CCCN/C(=N\C#N)c2ccccn2)CC1	1.61	245	> 10000	95.1	21.9	65.9	–
CCOc1ccccc1N1CCN(CCCN/C(=N\C#N)c2ccccn2)CC1	–	571	52.4	–	–	–	Not Active

More lines, now with the values ahead:

Ki ([1]; read-out: Ki) [nM]	Ki [2] [nM]	Ki (D(1A) dopamine receptor) [nM]	inhibition [3] [%]	inhibition [4] [%]	inhibition [5] [%]	Ki [1]	Compound
22.5	–	> 10000	70.4	24.2	44.3	–	N#C/N=C(\NCCCN1CCN(c2ncccn2)CC1)c1ccccn1
1.81	> 10000	> 10000	85.9	34.9	62.8	–	N#C/N=C(\NCCCN1CCN(c2cccc(C(F)(F)F)c2)CC1)c1ccccn1
